For one test, the target named is T1, human TLR7 (Homo sapiens, UniProt Q9NYK1).
T1 sequence (Q9NYK1 27-1049): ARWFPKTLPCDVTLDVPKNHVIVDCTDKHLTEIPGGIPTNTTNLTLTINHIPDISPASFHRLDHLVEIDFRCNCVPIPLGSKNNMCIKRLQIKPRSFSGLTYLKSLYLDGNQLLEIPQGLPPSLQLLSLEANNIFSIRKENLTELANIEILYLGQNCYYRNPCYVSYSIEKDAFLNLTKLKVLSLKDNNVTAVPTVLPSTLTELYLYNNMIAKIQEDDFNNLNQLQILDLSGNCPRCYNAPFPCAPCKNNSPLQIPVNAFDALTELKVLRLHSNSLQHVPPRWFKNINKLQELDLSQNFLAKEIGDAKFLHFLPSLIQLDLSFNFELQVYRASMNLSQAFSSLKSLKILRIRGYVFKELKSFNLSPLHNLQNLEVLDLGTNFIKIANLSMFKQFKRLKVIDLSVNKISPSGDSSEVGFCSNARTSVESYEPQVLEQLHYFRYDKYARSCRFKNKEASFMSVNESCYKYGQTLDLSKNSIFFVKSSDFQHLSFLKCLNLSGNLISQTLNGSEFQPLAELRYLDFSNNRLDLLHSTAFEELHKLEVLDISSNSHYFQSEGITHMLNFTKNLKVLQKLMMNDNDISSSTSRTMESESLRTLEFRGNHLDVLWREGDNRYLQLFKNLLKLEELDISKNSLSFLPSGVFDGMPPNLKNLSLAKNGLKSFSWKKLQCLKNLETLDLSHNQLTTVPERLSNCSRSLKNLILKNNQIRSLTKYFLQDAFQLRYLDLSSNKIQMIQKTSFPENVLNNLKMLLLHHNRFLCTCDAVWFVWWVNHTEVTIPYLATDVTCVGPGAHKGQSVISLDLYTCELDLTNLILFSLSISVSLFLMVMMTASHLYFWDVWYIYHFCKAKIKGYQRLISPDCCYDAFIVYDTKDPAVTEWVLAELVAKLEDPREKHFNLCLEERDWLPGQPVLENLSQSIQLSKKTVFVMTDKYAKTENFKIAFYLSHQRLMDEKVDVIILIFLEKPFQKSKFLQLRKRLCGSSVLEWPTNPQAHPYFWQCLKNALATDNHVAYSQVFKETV
The test can be described thus: SEAP reporter assay in HEK-Blue hTLR7 cells. Type of test: cell-based. In outline:
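HEK-Blue hTLR7 cells (stable human TLR7 with SEAP reporter) were plated at 5 × 10^5 cells/mL in DMEM with 10% heat-inactivated FBS. They were treated with R848 and varying test compound concentrations at 37 °C for 20–24 h. Medium was mixed with QUANTI-Blue, incubated at 37 °C for about 30 min, and read at 620 nm. R848-only = 100% activation; untreated = 0%.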

The target in a further test is TLR4 (Homo sapiens, UniProt O00206). The test can be described thus: Specificity test in HEK-Blue TLR-overexpressing cells, TLR4. To be noted: 5 μM S-1, HEK-Blue TLR cells, TLR-specific agonist. Type of test: cell-based.

From article PMC11628833 (Acta Pharmaceutica Sinica. B, 2024) come the findings set out here.

Sequence of TLR4 (O00206 24-839): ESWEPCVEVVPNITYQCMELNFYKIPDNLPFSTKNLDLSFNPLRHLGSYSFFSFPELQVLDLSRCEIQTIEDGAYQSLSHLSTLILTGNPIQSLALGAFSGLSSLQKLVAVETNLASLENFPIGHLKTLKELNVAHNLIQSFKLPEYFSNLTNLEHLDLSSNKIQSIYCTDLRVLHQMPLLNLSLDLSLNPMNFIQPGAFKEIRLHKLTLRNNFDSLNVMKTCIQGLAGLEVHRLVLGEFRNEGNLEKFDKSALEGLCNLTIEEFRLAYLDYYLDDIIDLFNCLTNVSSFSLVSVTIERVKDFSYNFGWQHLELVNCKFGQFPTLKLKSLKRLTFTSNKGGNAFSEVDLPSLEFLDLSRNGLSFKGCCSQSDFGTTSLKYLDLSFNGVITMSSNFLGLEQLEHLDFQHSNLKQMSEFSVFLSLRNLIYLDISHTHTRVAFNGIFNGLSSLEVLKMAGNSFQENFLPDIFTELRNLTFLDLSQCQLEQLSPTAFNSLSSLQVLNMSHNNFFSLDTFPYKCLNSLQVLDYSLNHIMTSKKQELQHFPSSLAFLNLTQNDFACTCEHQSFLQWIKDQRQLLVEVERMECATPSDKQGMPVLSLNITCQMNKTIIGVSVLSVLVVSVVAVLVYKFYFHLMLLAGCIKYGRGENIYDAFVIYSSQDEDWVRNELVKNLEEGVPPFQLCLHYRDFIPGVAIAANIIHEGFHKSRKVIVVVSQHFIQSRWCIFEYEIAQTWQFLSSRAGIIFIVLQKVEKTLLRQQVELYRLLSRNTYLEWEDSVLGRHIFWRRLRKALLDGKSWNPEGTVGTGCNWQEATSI
Sequence of TLR4 (Q9Y6Y9 17-160 partner limits assumed): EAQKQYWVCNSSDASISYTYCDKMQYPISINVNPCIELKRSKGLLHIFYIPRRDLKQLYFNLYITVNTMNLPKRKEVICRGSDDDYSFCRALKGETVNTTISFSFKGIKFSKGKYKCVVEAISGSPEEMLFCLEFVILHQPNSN

For the compound `O=C(c1ccc(Cl)cc1)N1CCN(c2ccc([N+](=O)[O-])c3ncccc23)CC1` [Compound S1], the midpoint of inhibition at human TLR7, the IC50, lay at 0.79 ± 0.27 µM. Moreover, on TLR4, the “inhibition of TLR4” value is given as “no obvious inhibition”.
